Reference: ChEMBL document CHEMBL1153852, “Steroidal lactones as inhibitors of 17beta-hydroxysteroid dehydrogenase type 5: chemical synthesis, enzyme inhibitory activity, and assessment of estrogenic and androgenic activities” (Eur J Med Chem, 2009)

Columns and labels:
[1] = molecular target: T1, Androgen receptor (Rattus norvegicus) (UniProt P15207); experiment: Binding affinity to rat ventral prostate androgen receptor at 0.1 uM; assay type: tissue-based; details: Prostate gland
T1 sequence (whole entry): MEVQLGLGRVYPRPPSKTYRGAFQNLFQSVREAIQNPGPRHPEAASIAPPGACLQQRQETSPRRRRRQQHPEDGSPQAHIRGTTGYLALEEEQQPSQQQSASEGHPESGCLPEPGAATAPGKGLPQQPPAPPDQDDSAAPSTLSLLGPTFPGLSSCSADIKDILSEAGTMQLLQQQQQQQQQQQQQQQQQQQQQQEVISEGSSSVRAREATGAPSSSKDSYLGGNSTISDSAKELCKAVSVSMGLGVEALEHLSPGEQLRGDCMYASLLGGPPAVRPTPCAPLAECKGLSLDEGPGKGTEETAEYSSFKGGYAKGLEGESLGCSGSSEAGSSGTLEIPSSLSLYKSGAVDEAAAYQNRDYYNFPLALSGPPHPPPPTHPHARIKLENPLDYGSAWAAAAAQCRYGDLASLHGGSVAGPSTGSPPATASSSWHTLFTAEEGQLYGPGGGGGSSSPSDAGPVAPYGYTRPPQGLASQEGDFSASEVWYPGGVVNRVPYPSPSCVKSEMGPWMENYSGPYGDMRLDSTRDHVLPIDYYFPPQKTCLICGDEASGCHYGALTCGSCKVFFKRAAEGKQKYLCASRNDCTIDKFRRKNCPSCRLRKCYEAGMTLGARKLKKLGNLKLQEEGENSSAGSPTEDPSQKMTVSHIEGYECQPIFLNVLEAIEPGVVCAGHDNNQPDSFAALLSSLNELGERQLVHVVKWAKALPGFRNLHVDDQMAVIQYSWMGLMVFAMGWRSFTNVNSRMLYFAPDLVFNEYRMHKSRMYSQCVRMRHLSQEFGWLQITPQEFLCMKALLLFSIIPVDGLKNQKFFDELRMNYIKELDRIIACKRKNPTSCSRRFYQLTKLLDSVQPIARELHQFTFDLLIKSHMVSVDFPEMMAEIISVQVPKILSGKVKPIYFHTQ

[2] = molecular target: T2, Progesterone receptor (Rattus norvegicus) (UniProt Q63449); experiment: Binding affinity to rat uterus progesterone receptor at 0.1 uM
T2 sequence (whole entry): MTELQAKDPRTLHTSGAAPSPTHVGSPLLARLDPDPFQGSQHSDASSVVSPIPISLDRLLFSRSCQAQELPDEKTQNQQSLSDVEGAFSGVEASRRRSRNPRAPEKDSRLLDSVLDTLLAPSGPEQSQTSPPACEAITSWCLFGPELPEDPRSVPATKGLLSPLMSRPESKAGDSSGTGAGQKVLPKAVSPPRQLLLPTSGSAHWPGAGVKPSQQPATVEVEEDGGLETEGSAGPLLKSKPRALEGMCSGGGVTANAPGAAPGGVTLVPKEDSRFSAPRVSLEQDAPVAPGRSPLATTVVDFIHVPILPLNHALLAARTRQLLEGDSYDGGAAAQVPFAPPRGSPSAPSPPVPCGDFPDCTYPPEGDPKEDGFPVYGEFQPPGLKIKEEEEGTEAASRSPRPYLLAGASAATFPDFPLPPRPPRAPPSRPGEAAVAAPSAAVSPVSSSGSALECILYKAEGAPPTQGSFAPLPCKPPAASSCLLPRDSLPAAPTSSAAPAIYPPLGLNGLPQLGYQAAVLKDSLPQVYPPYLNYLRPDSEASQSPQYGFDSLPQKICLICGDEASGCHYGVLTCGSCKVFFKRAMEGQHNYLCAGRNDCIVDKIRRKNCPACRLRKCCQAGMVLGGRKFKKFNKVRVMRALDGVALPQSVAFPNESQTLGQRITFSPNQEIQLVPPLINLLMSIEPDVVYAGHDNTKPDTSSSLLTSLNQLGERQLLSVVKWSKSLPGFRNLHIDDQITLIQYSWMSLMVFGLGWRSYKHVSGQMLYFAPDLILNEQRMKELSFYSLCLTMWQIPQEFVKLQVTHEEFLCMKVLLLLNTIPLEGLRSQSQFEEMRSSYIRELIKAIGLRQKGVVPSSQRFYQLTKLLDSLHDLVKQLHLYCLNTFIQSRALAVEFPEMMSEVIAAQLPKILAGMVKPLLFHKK

[3] = molecular target: T3, Glucocorticoid receptor (Rattus norvegicus) (UniProt P06536); experiment: Binding affinity to rat liver glucocorticoid receptor at 10 uM
T3 sequence (whole entry): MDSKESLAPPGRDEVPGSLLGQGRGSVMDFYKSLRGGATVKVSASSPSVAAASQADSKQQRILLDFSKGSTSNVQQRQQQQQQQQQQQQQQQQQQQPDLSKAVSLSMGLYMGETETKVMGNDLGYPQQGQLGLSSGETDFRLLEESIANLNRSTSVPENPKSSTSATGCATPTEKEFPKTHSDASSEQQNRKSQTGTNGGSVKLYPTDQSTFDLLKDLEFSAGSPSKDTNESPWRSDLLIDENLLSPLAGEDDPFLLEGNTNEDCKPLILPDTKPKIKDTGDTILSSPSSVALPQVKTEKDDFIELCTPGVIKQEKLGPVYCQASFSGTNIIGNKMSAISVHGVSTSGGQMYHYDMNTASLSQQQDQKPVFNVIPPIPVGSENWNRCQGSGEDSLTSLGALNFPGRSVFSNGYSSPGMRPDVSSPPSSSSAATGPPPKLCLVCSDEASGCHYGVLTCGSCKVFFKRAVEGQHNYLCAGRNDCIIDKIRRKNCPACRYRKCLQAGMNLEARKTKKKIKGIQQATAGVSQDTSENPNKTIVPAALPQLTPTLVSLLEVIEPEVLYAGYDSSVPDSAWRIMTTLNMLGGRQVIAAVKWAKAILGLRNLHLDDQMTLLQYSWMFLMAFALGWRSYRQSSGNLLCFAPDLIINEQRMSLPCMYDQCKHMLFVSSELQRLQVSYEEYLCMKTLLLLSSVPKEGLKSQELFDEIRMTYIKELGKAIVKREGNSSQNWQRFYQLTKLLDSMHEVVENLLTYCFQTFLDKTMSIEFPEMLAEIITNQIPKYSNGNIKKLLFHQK
Method in brief: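 Rat liver glucocorticoid receptor competitive binding, reported as % binding. Bound and free steroid are separated by dextran-coated charcoal adsorption instead of protamine sulfate precipitation.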

In the case of `CC1(C)CC[C@@]2(CC[C@H]3[C@@H]4CCc5cc(O)ccc5[C@H]4CC[C@@]32C)OC1=O`, the Activity [1] is reported as 0%, the Activity [2] is reported as 11% and the Activity [3] is reported as 24%.
